Only some compounds are listed: those with a hit (about 4.1% of all), similar ones and a draw of the others.
Apaf-1 inh – human Apaf-1 inhibition | reconstituted apoptosome caspase-3 activity, DEVD-Rh110 fluorescence | inhibition, % at 20 µM | hit rate 0.71% among 330,000; active = inhibition of at least 40% at 20 µM;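 note: plate controls were DMSO wells for no effect and DEVD-CHO caspase inhibitor wells for full effect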
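Material: biochemical Apaf-1 apoptosome reconstitution. Medium: Hepes buffer, pH 7.5. Also added: cytochrome c activation, bis-DEVD rhodamine 110 substrate. Timing: 30 min compound preincubation, 50 min activation, room temperature. Measured by: rhodamine 110 fluorescence at Ex 480/Em 540 nm.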
Mdm2 MdmX PPI – disrupts the human Mdm2-MdmX interaction | AID 485346 | inhibition, % at 8 µM | hit rate 3% among 330,000 | SaOS-2 split-luciferase Mdm2/MdmX complementation, luminescence;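 active = inhibition of at least 50% at 8 µM in the primary screen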
UBC13 inh – human UBC13 polyubiquitination inhibition; inhibition, % at 20 µM; P61088; AID 485273; UBC13 polyubiquitin chain formation, TR-FRET; hit rate 0.47% among 330,000; in the data active = inhibition above about 45%, passing the limit was not always enough
Target sequence (P61088 whole entry, looked up): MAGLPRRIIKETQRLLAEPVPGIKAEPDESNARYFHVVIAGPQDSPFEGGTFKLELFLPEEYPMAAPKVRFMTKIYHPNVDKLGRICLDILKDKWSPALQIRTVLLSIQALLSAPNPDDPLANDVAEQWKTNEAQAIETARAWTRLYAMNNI
XBP1 UPR activ – activators of adaptive arm of unfolded protein response (XBP1); CHO-XBP1 luciferase reporter, IRE1-XBP1 UPR activation, luminescence; percent of tunicamycin response, DMSO as zero; activation, % at 20 µM; hit rate 0.33% among 330,000; AID 463104;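 active = versus positive control, 20 µM dose yields 30% or more activation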;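 note: 100% = tunicamycin at 10 µg/mL and 0% = DMSO only wells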
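Assay system: IRE1-XBP1 luciferase reporter CHO line. Input: 1000 cells/well. Buffer or medium: F12 with 10% serum. Doses: 20 µM, 1% DMSO. Times: overnight seeding at 37 °C, 6 h compound treatment at 37 °C. Technique: Steady-Glo luciferase glow luminescence, 10 min after reagent addition.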
UPR CHOP act – apoptotic UPR (CHOP) activation; CHO-CHOP luciferase reporter, luminescence; percent of tunicamycin response over DMSO baseline; hit rate 0.34% among 330,000; AID 449763; activation, % at 10 µM;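 active = at 10 µM dose, activation of 40% or more, normalized to positive control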;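 note: 100% = tunicamycin at 10 µg/mL and 0% = DMSO alone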
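Evaluation: % reporter activation, DMSO baseline versus tunicamycin full activation; System: CHO-CHOP luciferase reporter cell line; Input: 500 cells/well; Incubation: 6 h compound treatment, 37 °C; Measured by: Steady-Glo luciferase luminescence; Dosing: one dose, 10 µM in 0.5% DMSO; Buffer or medium: F12 medium, 10% FBS; Benchmarks: positive tunicamycin 10 µg/mL, negative DMSO alone.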
Casp3 counter – inhibits human caspase-3 in UBC13 counter-screen; hit rate 4% among 1,400; shares compounds with UBC13 inh; Recombinant caspase-3, Caspase-Glo 3/7 luminescence, 60 min; inhibition, % at 20 µM;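 active = mean inhibition across replicates above about 26%, limit read from the data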;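 note: plate controls were DMSO with caspase-3 for no effect and DMSO wells lacking enzyme for full effect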
Target sequence (P42574 whole entry, looked up): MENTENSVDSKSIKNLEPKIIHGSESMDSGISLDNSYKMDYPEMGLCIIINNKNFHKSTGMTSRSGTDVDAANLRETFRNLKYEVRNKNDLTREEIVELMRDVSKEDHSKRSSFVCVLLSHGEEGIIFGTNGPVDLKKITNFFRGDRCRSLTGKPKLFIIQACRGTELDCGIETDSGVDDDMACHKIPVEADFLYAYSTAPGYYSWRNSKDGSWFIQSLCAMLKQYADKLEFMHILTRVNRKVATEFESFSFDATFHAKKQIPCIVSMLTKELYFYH
UBC13 conf – confirmation of human UBC13 polyubiquitin inhibitors | hit rate 68% among 1,400 | inhibition, % at 10 µM | UBC13 polyubiquitination, TR-FRET, biochemical | AID 488859 | shares compounds with UBC13 inh; in the data active = inhibition above about 45%
Numbers without * were called inactive.

How did CCc1ccc(OCC(=O)NNCC(=O)Nc2ccc(OC)cc2)cc1 do in these assays?
Apaf-1 inh: 1.1; Mdm2 MdmX PPI: 24.6; UBC13 inh: 0.2; XBP1 UPR activ: 4.2; UPR CHOP act: -1.9

How did Cc1sc2nc(C(C)Nc3ccccc3N3CCOCC3)[nH]c(=O)c2c1C (stereo unspecified) do in these assays?
Apaf-1 inh: 2.2; Mdm2 MdmX PPI: 9.6; UBC13 inh: 73.5*; XBP1 UPR activ: 1.9; UPR CHOP act: -0.8; Casp3 counter: -0.7; UBC13 conf: 86.8*

How did CCN(CC)C(=S)Sc1c(-c2ccccc2)c2cc(Cl)ccc2[nH]c1=O do in these assays?
Apaf-1 inh: 8.3; Mdm2 MdmX PPI: 46.5; UBC13 inh: -6.9; XBP1 UPR activ: -2.7; UPR CHOP act: -2.5

Results for CCOC(=O)CSc1nc2ccccc2c(=O)n1NC(=O)c1ccccc1 ?
Apaf-1 inh: -0.1; Mdm2 MdmX PPI: -73.2; UBC13 inh: 48.5*; XBP1 UPR activ: -2.2; UPR CHOP act: 0.9; Casp3 counter: 6.3; UBC13 conf: 38.6

How did CC(C)(C)c1ccc(C(=O)N/N=C/c2ccccn2)cc1 do in these assays?
Apaf-1 inh: 9.1; Mdm2 MdmX PPI: 37.4; UBC13 inh: 64.9*; XBP1 UPR activ: 9.3; UPR CHOP act: 11.6; Casp3 counter: 4.6; UBC13 conf: 87.3*

How did COc1cc(-c2cc(C(=O)Nc3ccc(S(N)(=O)=O)cc3)c3ccccc3n2)cc(OC)c1OC do in these assays?
Apaf-1 inh: 14.6; Mdm2 MdmX PPI: 44.4; UBC13 inh: 59.8*; XBP1 UPR activ: -5.8; UPR CHOP act: -0.7; Casp3 counter: -0.8; UBC13 conf: 47.5*

Results for COc1ccc(C/C(N)=N/OC(=O)CCc2ccccc2)cc1 ?
Apaf-1 inh: 11.4; Mdm2 MdmX PPI: 12.7; UBC13 inh: 8.2; XBP1 UPR activ: 8.7; UPR CHOP act: 0.3

What do the screens show for `CC(C)C(=O)Nc1ccc2nn(-c3ccccc3)nc2c1`?
Apaf-1 inh: -1.7; Mdm2 MdmX PPI: -201.0; UBC13 inh: 47.7*; XBP1 UPR activ: 1.1; UPR CHOP act: 4.6; Casp3 counter: 48.9*; UBC13 conf: 32.2

Results for COc1ccc(CN2C(=O)c3ccccc3C2=O)cc1C(=O)N(C)CC(=O)Nc1ccc(F)cc1 ?
Apaf-1 inh: -4.4; Mdm2 MdmX PPI: 2.8; UBC13 inh: 2.7; XBP1 UPR activ: -3.5; UPR CHOP act: 0.6

Results for CCc1ccc(Nc2n[n+](-c3ccccc3)c(-c3cc(OC)c(OC)cc3Br)s2)cc1 ?
Apaf-1 inh: 11.2; Mdm2 MdmX PPI: 11.5; UBC13 inh: 52.5*; XBP1 UPR activ: 0.9; UPR CHOP act: 5.1; Casp3 counter: -5.0; UBC13 conf: 12.1

How did COC(=O)c1sc(S(=O)(=O)N2CCC(C(=O)O)CC2)c(C(=O)OC)c1C do in these assays?
Apaf-1 inh: -8.4; Mdm2 MdmX PPI: 5.9; UBC13 inh: 2.7; XBP1 UPR activ: 0.4; UPR CHOP act: -0.9

What do the screens show for `CCOc1ccc(Cl)cc1/C=N/NC(N)=O`?
Apaf-1 inh: 6.8; Mdm2 MdmX PPI: 6.5; UBC13 inh: 49.7*; XBP1 UPR activ: -3.4; UPR CHOP act: -3.9; Casp3 counter: -2.5; UBC13 conf: 53.4*

Results for N/C(Cc1ccc(Cl)cc1Cl)=N\OC(=O)Cc1ccccc1 ?
Apaf-1 inh: -1.1; Mdm2 MdmX PPI: 6.4; UBC13 inh: 5.3; XBP1 UPR activ: -5.3; UPR CHOP act: 3.6

Results for O=C(c1ccc(F)cc1)c1cnc(Nc2ccccc2)s1 ?
Apaf-1 inh: 8.2; Mdm2 MdmX PPI: -82.5; UBC13 inh: -5.7; XBP1 UPR activ: 5.8; UPR CHOP act: 16.5

What do the screens show for `O=C(NCCCN1CCCC1)c1ccc(Cn2c(=S)[nH]c3ccc(Br)cc3c2=O)cc1`?
Apaf-1 inh: 16.2; Mdm2 MdmX PPI: 25.9; UBC13 inh: 47.8*; XBP1 UPR activ: -0.9; UPR CHOP act: 0.0; Casp3 counter: 11.6; UBC13 conf: inconclusive

How did NCCCC[C@@H]1NC(=O)c2cc([N+](=O)[O-])cc(I)c2SC[C@@H](C(N)=O)NC(=O)[C@H](Cc2ccc(O)cc2)NC1=O do in these assays?
Apaf-1 inh: 6.3; Mdm2 MdmX PPI: 10.8; UBC13 inh: 58.7*; XBP1 UPR activ: -1.4; UPR CHOP act: -2.1; Casp3 counter: -0.5; UBC13 conf: 80.7*

Results for C=CCn1c(CSc2ccccc2[N+](=O)[O-])n[nH]c1=S ?
Apaf-1 inh: 14.2; Mdm2 MdmX PPI: 8.7; UBC13 inh: 7.2; XBP1 UPR activ: 1.3; UPR CHOP act: -0.3

Results for CCn1cc(C(=O)NCCCN2CC(C)CC(C)C2)c(=O)c2cc(S(=O)(=O)N(C)C)ccc21 (stereo unspecified) ?
Apaf-1 inh: -1.1; Mdm2 MdmX PPI: 11.2; UBC13 inh: -3.9; XBP1 UPR activ: -0.7; UPR CHOP act: -2.7
